From ChEMBL document CHEMBL1800018, “Discovery of a series of imidazo[4,5-b]pyridines with dual activity at angiotensin II type 1 receptor and peroxisome proliferator-activated receptor-γ” (J Med Chem, 2011)
The source made the active and inactive calls. The calls are words filed in the database; no cut-off is given here.

Key:
[1] = tested on: Rattus norvegicus; assay: Antidiabetic activity in ZDF rat assessed as blood glucose level at 1 mg/kg, po QD for 40 days (reference value: 771+/-60 mg/dL); type: functional
[2] = tested on: Rattus norvegicus; assay: Antidiabetic activity in ZDF rat assessed as blood glucose level at 10 mg/kg, po QD for 40 days (reference value: 771+/-60 mg/dL); type: functional
[3] = tested on: Rattus norvegicus; assay: Antidiabetic activity in ZDF rat assessed as blood glucose level at 30 mg/kg, po QD for 40 days (reference value: 771+/-60 mg/dL); type: functional
[4] = tested on: Rattus norvegicus; assay: Antidiabetic activity in ZDF rat assessed as triglyceride level at 10 mg/kg, po QD for 40 days (reference value: 618+/-52 mg/dL); type: functional
[5] = tested on: Rattus norvegicus; assay: Antidiabetic activity in ZDF rat assessed as triglyceride level at 100 mg/kg, po QD for 40 days (reference value: 618+/-52 mg/dL); type: functional
[6] = tested on: Rattus norvegicus; assay: Antidiabetic activity in ZDF rat assessed as body weight gain at 100 mg/kg, po QD for 40 days (reference value: 133+/-9 g); type: functional
Outline: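 Male ZDF rats, starting at about 6 weeks old, were dosed orally once daily for 40 days in 1.5% CMC/0.2% Tween 20 suspension, n = 8/group. Body weight was followed over the study. Gain was calculated per animal from day 0 to day 40 and compared with vehicle and pioglitazone (3 mg/kg) groups. Data are mean ± SEM.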

[7] = tested on: Rattus norvegicus; assay: Antidiabetic activity in ZDF rat assessed as adiponectin level at 1 mg/kg, po QD for 40 days (reference value: 11.9+/-1.5 ug/ml); type: functional
[8] = tested on: Rattus norvegicus; assay: Antidiabetic activity in ZDF rat assessed as adiponectin level at 10 mg/kg, po QD for 40 days (reference value: 11.9+/-1.5 ug/ml); type: functional
[9] = tested on: Rattus norvegicus; assay: Antidiabetic activity in ZDF rat assessed as adiponectin level at 100 mg/kg, po QD for 40 days (reference value: 11.9+/-1.5 ug/ml); type: functional
[10] = species on record: Rattus norvegicus; assay: Steady state free plasma concentration in SHR rat; type: ADME, organism-based; conditions: in vivo, in the assay text read “ZDF rat” for “SHR rat”
[11] = target: T1, Type-1 angiotensin II receptor (Homo sapiens, UniProt P30556); assay: Displacement of [125I]Tyr4-Sar1,Ile8-Angiotensin II from human Angiotensin 1 receptor after 60 mins by scintillation counting
T1 sequence (P30556 whole entry): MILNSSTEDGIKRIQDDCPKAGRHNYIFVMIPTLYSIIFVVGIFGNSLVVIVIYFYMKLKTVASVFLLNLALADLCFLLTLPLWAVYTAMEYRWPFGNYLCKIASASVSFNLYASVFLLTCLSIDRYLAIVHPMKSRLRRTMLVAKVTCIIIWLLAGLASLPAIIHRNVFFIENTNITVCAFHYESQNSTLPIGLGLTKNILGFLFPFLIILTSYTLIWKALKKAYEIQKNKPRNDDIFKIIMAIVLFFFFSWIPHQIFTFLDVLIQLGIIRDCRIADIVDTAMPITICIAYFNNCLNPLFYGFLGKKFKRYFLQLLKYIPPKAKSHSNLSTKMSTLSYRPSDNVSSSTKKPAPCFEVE

[12] = target: T2, Peroxisome proliferator-activated receptor gamma (Homo sapiens, UniProt P37231); assay: Partial agonist activity at human PPARgamma-LBD/Gal4 DNA binding domain by transactivation assay
T2 sequence (P37231 whole entry): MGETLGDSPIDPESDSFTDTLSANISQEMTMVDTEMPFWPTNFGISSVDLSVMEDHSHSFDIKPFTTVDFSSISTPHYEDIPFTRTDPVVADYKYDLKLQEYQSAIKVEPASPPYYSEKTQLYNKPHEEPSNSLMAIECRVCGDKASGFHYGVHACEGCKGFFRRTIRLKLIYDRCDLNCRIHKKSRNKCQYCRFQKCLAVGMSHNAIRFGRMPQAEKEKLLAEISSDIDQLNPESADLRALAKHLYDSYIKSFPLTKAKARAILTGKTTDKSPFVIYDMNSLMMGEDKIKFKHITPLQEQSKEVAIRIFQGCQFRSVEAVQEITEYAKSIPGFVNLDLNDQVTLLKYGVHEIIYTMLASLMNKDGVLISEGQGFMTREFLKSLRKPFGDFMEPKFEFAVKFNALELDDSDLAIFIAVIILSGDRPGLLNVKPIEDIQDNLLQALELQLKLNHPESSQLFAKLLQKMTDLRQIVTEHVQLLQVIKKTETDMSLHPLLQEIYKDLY

[13] = target: T3, Type-2 angiotensin II receptor (Homo sapiens, UniProt P50052); assay: Binding affinity to human Angiotensin receptor 2
T3 sequence (P50052 whole entry): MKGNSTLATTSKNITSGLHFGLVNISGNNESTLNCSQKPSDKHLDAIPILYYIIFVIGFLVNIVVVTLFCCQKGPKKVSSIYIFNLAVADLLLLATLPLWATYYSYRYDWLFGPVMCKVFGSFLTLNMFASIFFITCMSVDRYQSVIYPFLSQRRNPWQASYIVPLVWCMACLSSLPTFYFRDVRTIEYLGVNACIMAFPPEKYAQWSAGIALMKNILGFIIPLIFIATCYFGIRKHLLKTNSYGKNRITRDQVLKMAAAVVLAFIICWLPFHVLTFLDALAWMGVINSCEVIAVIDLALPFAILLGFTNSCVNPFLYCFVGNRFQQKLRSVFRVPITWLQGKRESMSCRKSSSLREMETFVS

[14] = tested on: Rattus norvegicus; assay: Antihypertensive activity in SHR rat assessed as decrease in arterial blood pressure at 10 mg/kg, po administered as single dose; type: functional, Artery
Outline: (§1)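 SHR carried aortic radiotelemetry transmitters implanted under Telazol anesthesia and recovered for at least 1 week. Rats were randomized by 2 h baseline mean BP. Each received vehicle by oral gavage on Day 0 and a single drug dose (0.3–10 mg/kg) on Day 1, with BP followed 20 h each day. The change was taken as Day 1 minus Day 0, n = 8/group.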

[15] = Cmax in SHR rat at 1 mg/kg, po; type: ADME, organism-based; set-up: dose 1 mg/kg, route oral; conditions: in vivo
Outline: (§2)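 SHR received a single oral dose of 1, 3 or 10 mg/kg. Systemic exposure was determined as plasma Cmax and AUC.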

[16] = Cmax in SHR rat at 3 mg/kg, po; type: ADME, organism-based; set-up: dose 3 mg/kg, route oral; conditions: in vivo; outline: as §2
[17] = Cmax in SHR rat at 10 mg/kg, po; type: ADME, organism-based; set-up: dose 10 mg/kg, route oral; conditions: in vivo; outline: as §2
[18] = tested on: Rattus norvegicus; assay: Antihypertensive activity in SHR rat assessed as decrease in arterial blood pressure at 0.3 to 10 mg/kg, po administered as single dose measured after 20 hrs; type: functional, organism-based; conditions: Artery; outline: as §1
[19] = tested on: Rattus norvegicus; assay: Antihypertensive activity in SHR rat assessed as decrease in arterial blood pressure at 10 mg/kg, po QD for 7 days; type: functional, Artery
[20] = AUC in ZDF rat at 100 mg/kg, po; type: ADME, organism-based; set-up: dose 100 mg/kg, route oral; conditions: plasma
Outline: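 Male ZDF rats; satellite animals outside the efficacy groups were given oral doses of 3, 10 or 100 mg/kg. Plasma Cmax and AUC were calculated from these animals.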

[21] = tested on: Rattus norvegicus; assay: Antidiabetic activity in ZDF rat assessed as blood glucose level at 0.1 mg/kg, po QD for 40 days (reference value: 771+/-60 mg/dL); type: functional
[22] = tested on: Rattus norvegicus; assay: Antihypertensive activity in SHR rat assessed as induction of reflex tachycardia at 10 mg/kg, po single dose measured 4 to 8 hrs post dosing

- Cp(f)ss [10]: 2.6 nM
- IC50 [11]: 1.6 nM
- EC50 [12]: 212 nM
- Ki [13]: > 10000 nM
- Cmax [15]: 74 ng/mL
- Cmax [16]: 283 ng/mL
- Cmax [17]: 3070 ng/mL
- AUC [20]: 2600 µg·h/mL
Structure (SMILES): CCc1nc2c(C)cc(CC(C)C)nc2n1[C@H]1CCc2cc(-c3ccccc3-c3nnn[nH]3)ccc21
- Activity [1]: 612 mg/dL
- Activity [2]: 159 mg/dL
- Activity [3]: 140 mg/dL
- Activity [4]: 393 mg/dL
- Activity [5]: 151 mg/dL
- Activity [6]: 202 g
- Activity [7]: 10.2 µg/mL
- Activity [8]: 24.4 µg/mL
- Activity [9]: 27.5 µg/mL
- Activity [14]: 36 mmHg
- Activity [18]: Active
- Activity [19]: >60 mmHg
- Activity [21]: 771 mg/dL
- Activity [22]: Active
